Assay results as given in ChEMBL document CHEMBL3286113, “New potent antibacterial oxazolidinone (MRX-I) with an improved class safety profile” (J Med Chem, 2014).
Converted amounts (≈) assume the structure as drawn.

Legend:
[1] = Elimination half life in fasted human at 600 mg, po administered as single dose; format: ADME, organism-based; settings: in vivo, read-out: beta t1/2 (converted)
How it was run: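 Healthy volunteers (12; six of each sex) in a three-period Latin-square crossover. Each received single oral doses of 300, 600 and 900 mg under fasting conditions, with a 1-week washout between doses. Parameters from a noncompartmental model.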

[2] = Elimination half life in human at 900 mg, po administered as single dose at 30 mins post fat meal; format: ADME, organism-based; settings: in vivo, read-out: beta t1/2 (converted)
How it was run: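 Crossover study in 12 subjects (six of each sex). Each got a single oral 900 mg dose either fasted or 30 min after a fat-containing meal.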

[3] = AUC (0 to 24 hrs) in human at 600 mg, po administered as single dose with meal measured on day 1; format: ADME, organism-based; parameters: time < 24 hr, dose 600 mg, route oral; settings: plasma
How it was run: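 Randomized, double-blind, placebo-controlled multiple-dose study in 32 healthy subjects (half male, half female). Subjects took 28 oral doses of 600 or 800 mg over 15 days, each with a meal. A single dose was given on days 1 and 15 for full PK, and doses were given Q12h from day 2 to day 14. AUC0−24 was measured on days 1 and 15.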

Rattus norvegicus [4] = assay: Toxicity in female rat assessed as effect on hemoglobin level at 20 mg/kg/day, po bid administered for 4 weeks (reference value: 141.8 g/L); format: organism-based; parameters: route oral; settings: in vivo, 672 h
Rattus norvegicus [5] = assay: Toxicity in female rat assessed as effect on hematocrit level at 20 mg/kg/day, po bid administered for 4 weeks (reference value: 39.08%); format: organism-based; parameters: route oral; settings: in vivo, 672 h
Rattus norvegicus [6] = assay: Toxicity in female rat assessed as effect on mean corpuscular hemoglobin level at 20 mg/kg/day, po bid administered for 4 weeks (reference value: 19.5 pg); format: organism-based; parameters: route oral; settings: in vivo, 672 h
Rattus norvegicus [7] = assay: Toxicity in female rat assessed as effect on platelet count at 20 mg/kg/day, po bid administered for 4 weeks (reference value: 654.6 x 10^9/L); format: organism-based; parameters: route oral; settings: in vivo, 672 h
Rattus norvegicus [8] = assay: Toxicity in female rat assessed as effect on neutrophil count at 20 mg/kg/day, po bid administered for 4 weeks (reference value: 22.4%); format: organism-based; parameters: route oral; settings: in vivo, 672 h
Rattus norvegicus [9] = assay: Toxicity in female rat assessed as effect on WBC count at 100 mg/kg/day, po bid administered for 4 weeks (reference value: 3.66 x 10^9/L); format: organism-based; parameters: route oral; settings: in vivo, 672 h
Rattus norvegicus [10] = assay: Toxicity in female rat assessed as effect on RBC count at 100 mg/kg/day, po bid administered for 4 weeks (reference value: 7.28 x 10^12/L); format: organism-based; parameters: route oral; settings: in vivo, 672 h
Rattus norvegicus [11] = assay: Toxicity in female rat assessed as effect on mean corpuscular volume at 200 to 300 mg/kg/day, po bid administered for 4 weeks (reference value: 53.72 fL); format: organism-based; parameters: route oral; settings: in vivo, 672 h
Rattus norvegicus [12] = assay: Toxicity in female rat assessed as effect on platelet count at 200 to 300 mg/kg/day, po bid administered for 4 weeks (reference value: 654.6 x 10^9/L); format: organism-based; parameters: route oral; settings: in vivo, 672 h
Rattus norvegicus [13] = assay: Toxicity in female rat assessed as effect on lymphocyte count at 200 to 300 mg/kg/day, po bid administered for 4 weeks (reference value: 74.8%); format: organism-based; parameters: route oral; settings: in vivo, 672 h
Cytochrome P450 2E1 = Cytochrome P450 2E1 (Homo sapiens, UniProt P05181); assay: Inhibition of CYP2E1 (unknown origin); format: ADME
Chain of Cytochrome P450 2E1 (P05181 whole entry): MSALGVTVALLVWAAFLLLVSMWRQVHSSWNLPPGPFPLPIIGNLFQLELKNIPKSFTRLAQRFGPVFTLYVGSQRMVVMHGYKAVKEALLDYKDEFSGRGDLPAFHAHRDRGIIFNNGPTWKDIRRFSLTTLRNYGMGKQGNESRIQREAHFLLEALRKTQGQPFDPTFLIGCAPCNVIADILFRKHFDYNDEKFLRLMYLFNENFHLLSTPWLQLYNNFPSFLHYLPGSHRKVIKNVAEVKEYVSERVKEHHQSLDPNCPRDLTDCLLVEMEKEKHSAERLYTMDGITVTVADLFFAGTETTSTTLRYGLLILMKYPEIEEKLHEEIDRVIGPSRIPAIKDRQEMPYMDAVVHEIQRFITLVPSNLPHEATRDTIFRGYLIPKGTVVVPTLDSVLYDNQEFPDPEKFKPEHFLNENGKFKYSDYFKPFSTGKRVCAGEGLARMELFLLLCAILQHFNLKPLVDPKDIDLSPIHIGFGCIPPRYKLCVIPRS

Cytochrome P450 2C19 = Cytochrome P450 2C19 (Homo sapiens, UniProt P33261); assay: Inhibition of CYP2C19 (unknown origin) at 1 to 200 uM; format: ADME
Chain of Cytochrome P450 2C19 (P33261 whole entry): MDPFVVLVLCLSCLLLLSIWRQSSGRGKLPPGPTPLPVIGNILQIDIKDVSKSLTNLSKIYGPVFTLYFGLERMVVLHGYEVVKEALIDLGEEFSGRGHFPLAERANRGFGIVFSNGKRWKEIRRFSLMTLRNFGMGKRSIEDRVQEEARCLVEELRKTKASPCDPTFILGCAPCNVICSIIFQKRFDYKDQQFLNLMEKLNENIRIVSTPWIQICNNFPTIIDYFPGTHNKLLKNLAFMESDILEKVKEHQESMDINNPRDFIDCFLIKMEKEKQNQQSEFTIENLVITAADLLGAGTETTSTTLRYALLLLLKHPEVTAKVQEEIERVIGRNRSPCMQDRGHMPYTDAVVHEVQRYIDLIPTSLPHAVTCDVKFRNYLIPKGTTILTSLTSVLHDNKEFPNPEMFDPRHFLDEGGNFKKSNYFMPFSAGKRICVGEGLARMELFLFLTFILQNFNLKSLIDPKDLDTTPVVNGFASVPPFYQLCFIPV

[14] = Clastogenicity in CHL cells assessed as induction of structural chromosomal aberration at 25 to 200 ug/mL measured over 24 hrs in absence of metabolic activation; format: toxicity, cell-based, Cricetulus griseus; settings: chinese hamster
How it was run: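 Chromosomal aberration test in Chinese hamster lung cells, run with and without metabolic activation. Exposure was 50−400 μg/mL for 6 h or 25−200 μg/mL for 24 h, and structural chromosome aberrations were scored.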

Homo sapiens = assay: Toxicity in fasted human at 50 to 1800 mg, po; format: organism-based; settings: in vivo
How it was run: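 Randomized, double-blind, placebo-controlled single ascending dose study in healthy Chinese subjects under fasting conditions. Eight groups received single oral doses of 50, 100, 200, 400, 800, 1200, 1600 or 1800 mg, with tolerability assessed.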

[15] = Myelosuppression activity against human CD34-positive blood stem/progenitor cells assessed as growth inhibition after 9 to 10 days by CellTiter-Glo luminescent assay
Staphylococcus aureus [16] = assay: Antibacterial activity against methicillin-sensitive Staphylococcus aureus; format: functional
[17] = test system: Streptococcus dysgalactiae subsp. equisimilis; assay: Antibacterial activity against Streptococcus equisimilis; format: functional
Staphylococcus aureus [18] = assay: Antibacterial activity against linezolid-resistant Staphylococcus aureus isolate 4184; format: functional
Staphylococcus aureus [19] = assay: Antibacterial activity against Staphylococcus aureus measured after 9 serial passages; format: functional
Staphylococcus aureus [20] = assay: Antibacterial activity against Staphylococcus aureus measured after 10 serial passages; format: functional
Staphylococcus aureus [21] = assay: Antibacterial activity against methicillin-resistant Staphylococcus aureus isolate 0605; format: functional
Enterococcus faecalis [22] = assay: Antibacterial activity against vancomycin-resistant Enterococcus faecalis isolate EFL 4041; format: functional
Staphylococcus aureus [23] = assay: Antibacterial activity against methicillin-sensitive Staphylococcus aureus isolate 15 in po dosed mouse systemic infection model; format: functional; settings: isolate 15, po
Streptococcus pneumoniae = assay: Antibacterial activity against penicillin-sensitive Streptococcus pneumoniae isolate 0806 in po dosed mouse systemic infection model; format: functional; settings: isolate 0806, po
Enterococcus faecalis [24] = assay: Antibacterial activity against vancomycin-sensitive Enterococcus faecalis ATCC 29212 in po dosed mouse systemic infection model; format: functional; settings: ATCC 29212, po
Enterococcus faecalis [25] = assay: Antibacterial activity against vancomycin-resistant Enterococcus faecalis isolate EFL 4041 in po dosed mouse systemic infection model; format: functional; settings: isolate EFL 4041, po
Staphylococcus aureus [26] = assay: Antibacterial activity against methicillin-sensitive Staphylococcus aureus ATCC 29213 in mouse thigh infection model assessed as reduction of log10 CFU per thigh at 5 mg/kg, po; format: functional
How it was run: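 Mouse thigh infection with S. aureus ATCC29213 (MSSA), 10 animals per dosing group. Oral doses were 5, 10, 20, 40 and 80 mg/kg. The read-out was log CFU per thigh after treatment, and the reduction (ΔLogCFU/thigh) was reported.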

Staphylococcus aureus [27] = assay: Antibacterial activity against methicillin-resistant Staphylococcus aureus isolate 0605 in mouse thigh infection model assessed as reduction of log10 CFU per thigh at 5 mg/kg, po; format: functional
Rattus norvegicus [28] = assay: Dose normalized AUC (0 to t) in po dosed rat; format: ADME, organism-based; settings: in vivo
[29] = Oral bioavailability in mouse; format: ADME, organism-based; settings: in vivo
[30] = Tmax in male rat at 15 mg/kg, po; format: ADME, organism-based; parameters: dose 15 mg/kg, route oral; settings: in vivo
How it was run: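 Male and female rats received single oral doses of 5, 15 or 45 mg/kg, with 5 mg/kg iv as a reference arm. Tmax was read from the plasma concentration–time profile for each gender.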

[31] = Cmax in male rat at 15 mg/kg, po; format: ADME, organism-based; parameters: dose 15 mg/kg, route oral; settings: in vivo
[32] = Half life in male rat at 5 mg/kg, po; format: ADME, organism-based; parameters: dose 5 mg/kg, route oral; settings: in vivo
[33] = Half life in male rat at 15 mg/kg, po; format: ADME, organism-based; parameters: dose 15 mg/kg, route oral; settings: in vivo
[34] = AUC (0 to t) in female rat at 5 mg/kg, po; format: ADME, organism-based; parameters: dose 5 mg/kg, route oral; settings: plasma
How it was run: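 Rat PK by gender, with single oral doses of 5, 15 and 45 mg/kg and an iv dose of 5 mg/kg. Tmax, Cmax, T1/2 and AUC0−t were reported per gender.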

**Q.** What does the source list for `O=C1C=CN(c2c(F)cc(N3C[C@H](CNc4ccon4)OC3=O)c(F)c2F)CC1` [CONTEZOLID]?
**A.** half-life [1]: 199 min; half-life [2]: 162 min; AUC(0-t) at 24 h [3]: 68600 ng·h/mL; Activity (Rattus norvegicus [4]): 137.8 g/L; Activity (Rattus norvegicus [5]): 37.16%; Activity (Rattus norvegicus [6]): 20.2 pg; Activity (Rattus norvegicus [7]): 638.2 ×10⁹ /L; Activity (Rattus norvegicus [8]): 15.4%; Activity (Rattus norvegicus [9]): 3.14 ×10⁹ /L; Activity (Rattus norvegicus [10]): 6.67 ×10¹² /L; Activity (Rattus norvegicus [11]): 53.02 fL; Activity (Rattus norvegicus [12]): 464.2 ×10⁹ /L; Activity (Rattus norvegicus [13]): 71.8%; IC50 (Cytochrome P450 2E1): 9.6 µM; inhibition (INH) (Cytochrome P450 2C19): Not Active; Activity [14]: Non-toxic; Activity (Homo sapiens): Non-toxic; IC50 [15]: 15.7 µg/mL (≈ 38.4 µM); MIC (Staphylococcus aureus [16]): 0.5 µg/mL (≈ 1.22 µM); MIC50 (Staphylococcus aureus [16]): 0.5 µg/mL (≈ 1.22 µM); MIC90 (Staphylococcus aureus [16]): 0.5 µg/mL (≈ 1.22 µM); MIC [17]: 1 µg/mL (≈ 2.45 µM); MIC50 [17]: 1 µg/mL (≈ 2.45 µM); MIC90 [17]: 1 µg/mL (≈ 2.45 µM); MIC (Staphylococcus aureus [18]): > 16 µg/mL; MIC (Staphylococcus aureus [19]): 2 µg/mL (≈ 4.9 µM); MIC (Staphylococcus aureus [20]): 4 µg/mL (≈ 9.8 µM); MIC (Staphylococcus aureus [21]): 2 µg/mL (≈ 4.9 µM); MIC (Enterococcus faecalis [22]): 1 µg/mL (≈ 2.45 µM); ED50 (Staphylococcus aureus [23]): 5.7 mg/kg; ED50 (Streptococcus pneumoniae): 22 mg/kg; ED50 (Enterococcus faecalis [24]): 14.1 mg/kg; ED50 (Enterococcus faecalis [25]): 6.2 mg/kg; deltalog10CFU (Staphylococcus aureus [26]): 0.95; deltalog10CFU (Staphylococcus aureus [27]): 2.45; AUCt/dose (Rattus norvegicus [28]): 3703 ng·h/mL/mg/kg; bioavailability [29]: 69%; Tmax [30]: 1 h; Cmax [31]: 10700 ng/mL; half-life [32]: 64.8 min; half-life [33]: 70.8 min; AUC(0-t) [34]: 31500 ng·h/mL
